Only some compounds are listed: those with a hit (about 1.7% of all), similar ones and a draw of the others.
EBNA-1 inh – blocks EBNA-1 binding to DNA. EBNA-1 DNA binding, fluorescence polarization. inhibition, % at 14.8 µM. actives 0.34% (n = 300,000); in the data active = inhibition above about 28%
NS3 helicase inh – blocks Hepatitis C virus NS3 helicase unwinding | NS3 helicase DNA unwinding, Cy5 molecular beacon fluorescence | inhibition, % at 10.9 µM | actives 0.56% (n = 290,000);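 active = inhibition above the mean of all tested compounds plus 3 SD, set per campaign, cut at about 35% in these data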;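 note: 0% = DMSO wells and 100% = thioflavine S control wells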
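Measured by: Cy5 fluorescence, 0 and 60 min reads / Assay system: NS3 helicase fragment of HCV / Control set: low DMSO, high thioflavine S at 110 µM / Times: 1 h reaction at 25 °C, ATP-initiated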
core dimer inh – HCV core protein dimerization inhibition; actives 0.33% (n = 300,000); inhibition, % at 5 µM; TR-FRET GST/Flag-core106 dimerization, 1536-well; AID 1899;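 active = inhibition above the mean of all tested compounds plus 3 SD, set per screening campaign, cut at about 45% in these data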
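Assay system – GST-tagged and Flag-tagged HCV core protein residues 1-106 · Quantity – core106 proteins, GST 13.5 nM and Flag 17 nM · Benchmarks – unlabelled core106 and no-GST-core106 wells · Read-out basis – percent inhibition of core106 dimerization signal · Detection – time-resolved FRET, ex 340 nm, em 617 and 671 nm · Schedule – 4 h at 22.5 °C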
MEX-5 binding – C. elegans MEX-5 TCR-2 RNA binding activity | actives 0.38% (n = 300,000) | Q9XUB2 | MEX-5/FITC-TCR2 RNA binding, fluorescence polarization; hits give low values | activity score (negative = inhibition of binding), % at 10 µM;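 active = inhibition past about -25% in most replicates, and total fluorescence under double the plate's negative control median, limit read from the data; inconclusive = replicates evenly split on the limit, or fluorescence at least double controls; inactive = too little inhibition in most replicates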;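 note: 0% = DMSO and -100% = 5 µM competing unlabeled TCR2 RNA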
Target sequence (Q9XUB2 whole entry, looked up): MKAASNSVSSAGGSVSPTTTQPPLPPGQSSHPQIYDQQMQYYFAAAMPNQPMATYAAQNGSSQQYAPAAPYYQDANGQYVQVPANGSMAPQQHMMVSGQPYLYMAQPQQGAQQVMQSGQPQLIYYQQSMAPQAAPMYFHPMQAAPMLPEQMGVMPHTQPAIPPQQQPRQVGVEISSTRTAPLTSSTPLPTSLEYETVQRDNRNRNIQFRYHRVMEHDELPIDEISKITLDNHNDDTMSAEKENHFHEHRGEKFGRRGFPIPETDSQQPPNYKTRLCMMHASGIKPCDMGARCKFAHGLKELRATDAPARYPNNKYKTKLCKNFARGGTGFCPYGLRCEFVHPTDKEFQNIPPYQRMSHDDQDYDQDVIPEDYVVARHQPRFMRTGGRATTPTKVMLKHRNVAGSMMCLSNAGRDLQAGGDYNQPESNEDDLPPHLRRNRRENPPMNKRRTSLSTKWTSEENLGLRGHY
EBV gp42 block – inhibitors of Epstein-Barr virus glycoprotein 42; Q1HVG2; actives 0.42% (n = 220,000); inhibition, % (tested at 21.74 µM); Fluorescence polarization binding assay, mP read-out; in the data active = inhibition above about 50%
ZTA counter – blocks Epstein-Barr virus ZTA, an EBNA-1 counter-screen | P03206 | ZTA-DNA binding, fluorescence polarization | inhibition, % at 11 µM | actives 0.15% (n = 320,000); in the data active = inhibition above about 33%
NS3 hel confirm – HCV NS3 helicase inhibition, confirmation assay; inhibition, % at 10.9 µM; actives 31% (n = 1,600); shares compounds with NS3 helicase inh; NS3 helicase DNA unwinding, Cy5 molecular beacon fluorescence; AID 1943;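 active = inhibition above the mean of all tested compounds plus 3 SD, cutoff set per campaign, cut at about 36% in these data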
FID counter trip – counter-screen for HCV NS3 helicase inhibitors: DNA intercalator displacement; shares compounds with NS3 helicase inh; DNA fluorescent intercalator displacement, fluorescence; inhibition, % at 7.9 µM; actives 4% (n = 1,600); in the data active = inhibition above about 37%;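 note: 0% = vehicle and 100% = reference compound; higher means more displacement of ethidium bromide from the DNA hairpin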
FID counter DR – counter-screen for HCV NS3 helicase inhibitors: DNA intercalator displacement dose response | fluorescent intercalator displacement from DNA, fluorescence | IC50, µM | 120 tested, under 10 active | shares compounds with NS3 helicase inh; call rule not given here
Numbers without * were called inactive; ? = inconclusive; · = not tested or not shown.

SMILES	EBNA-1 inh	NS3 helicase inh	core dimer inh	MEX-5 binding	EBV gp42 block	ZTA counter	NS3 hel confirm	FID counter trip	others
COc1cccc(-n2c(N)c(C(=O)Nc3c(C)n(C)n(-c4ccccc4)c3=O)c3nc4ccccc4nc32)c1	-1	38*	19	0	23	-1	7	-55
COc1ccc(S(=O)(=O)N2CCCCC2)cc1NC(=O)C1CC(=O)N(Cc2ccccc2)C1 (stereo unspecified)	·	·	·	·	·	0	·	·
NS(=O)(=O)c1ccc(N2CCOCC2)c(C(=O)NCCCSc2ccccc2)c1	·	·	·	·	·	-10	·	·
CC1=C(C)Cc2c(OC(=O)c3ccccc3)ccc(OC(=O)c3ccccc3)c2C1	-12	17	-8	2	-8	-9	-11	1
Cc1ccc(Cn2cc(CCC(=O)O)c3ccccc32)cc1	3	49*	-33	0	·	-2	12	-21
COc1ccc(OC)c(NC(=O)Nc2nnc(N3CCCCC3C)s2)c1 (stereo unspecified)	-2	39*	-2	-1	-13	-19	-7	-13
Cc1nnc(Cn2cnc3c2c(=O)n(C)c(=O)n3C)o1	5	39*	8	-1	·	-7	-9	4
CC(C)(Oc1ccc(-c2ccco2)cc1)C(=O)O	1	41*	1	-6	-12	-8	30	3
COc1n[nH]c(C(=O)NCc2ccccc2)c1[N+](=O)[O-]	7	0	0	0	-17	1	·	·
O=C1NN(c2cccc(Br)c2)C(=O)/C1=C\c1ccc(O)cc1	10	-15	-2	-2	·	-18	·	·
CCOc1cc(/C=C2/NC(=O)N(CC(=O)Nc3cccc(C)c3)C2=O)ccc1O	-1	0	-10	-1	-9	11	·	·
CN(C)c1ccc(NC(=O)C2C3C=CC(C3)C2C(=O)O)cc1 (stereo unspecified)	·	56*	·	-2	·	·	30	14
COCCn1c(-c2ccc(OC)cc2)cnc1SCC(=O)Nc1cccc2ccccc12	-1	47*	6	-2	-13	-20	-16	-41
CC(C)(C)Nc1ncnc2c1cnn2-c1ccccc1	-2	·	0	2	·	5	·	·
O=C(NCCc1ccc(F)cc1)C(=O)NCC1CCCN1S(=O)(=O)c1cccs1 (stereo unspecified)	-6	·	-1	-4	·	3	·	·
CCn1c(CNC(=O)c2cccc(C)c2)nnc1SCC(=O)NC1CCCCC1C (stereo unspecified)	-5	65*	0	-2	-30	-17	-5	-27
CN(C)S(=O)(=O)c1ccc(Cl)c(C(=O)Nc2cccc3ncccc23)c1	-4	7	0	-7	·	-16	·	·
COc1ccc(OC)c(/C=C/c2ccc3cccc(O)c3n2)c1	-10	60*	-16	-4	·	-17	-11	-1
Nc1nc(-c2ccc(-n3nncc3-c3ccco3)cc2)cs1	-2	-6	9	-4	-8	3	·	·
COc1cc(OC)c(-c2c3cc(O)c(=O)cc-3oc3cc(O)c(O)cc23)cc1OC	5	51*	-18	·	-128	19	86*	-167
CCOC(=O)c1c(S(=O)(=O)NCCc2ccc(OC)c(OC)c2)c(C)n(C)c1C	1	39*	8	1	·	14	-11	-20
CC(=O)Nc1ccc(S(=O)(=O)NNC(=O)COc2ccc(C)cc2)cc1	-8	1	-10	1	2	-14	·	·
CCN(C(=S)NCCOC)c1cccc2ccccc12	9	44*	-5	·	6	1	1	-31
O=C(O)Cc1sc(N/N=C\c2ccncc2)nc1-c1ccccc1	3	55*	-4	2	-44	6	-27	-1
Cn1c2c(c(=O)c3ccccc31)CCCC2	0	7	11	-3	·	7	·	·
SMILES	EBNA-1 inh	NS3 helicase inh	core dimer inh	MEX-5 binding	EBV gp42 block	ZTA counter	NS3 hel confirm	FID counter trip	others
C/C(=N/OC(=O)c1c(-c2ccccc2Cl)noc1C)c1cnccn1	-9	-2	-1	3	-4	4	·	·
Cc1[nH]c2ccccc2c1N=Nc1ccccc1C(=O)O	-13	44*	-20	0	1	-1	5	13
O=[N+]([O-])c1cc(Cc2ccccc2)cc(C=Nc2ccc(N3CCOCC3)cc2)c1O	40*	50*	-7	·	1	77*	55*	23	FID counter DR=>79
CCCCOC(=O)C1[C@H]2C(=O)N(Cc3cccs3)C[C@]23C=C[C@H]1O3 (stereo partly specified)	7	6	7	2	3	12	·	·
O=C(O)C(Cc1ccccc1)N1C(=O)/C(=C/C=C/c2ccco2)SC1=S (stereo unspecified)	·	31	·	0	-9	·	·	·
COCCCNC(=O)c1c(N)n(-c2ccccc2)c2nc3ccccc3nc12	-3	-1	-4	-2	-5	-5	·	·
C/C(CC(=O)Nc1cccc(Br)c1)=N\NC(=O)c1ccc(O)cc1O	6	6	-21	-2	·	-15	·	·
O=C1OC(c2ccc(F)cc2)=C/C1=C\c1ccc([N+](=O)[O-])o1	-6	45*	8	2	-64	19	42*	19
CC(C)c1ccc(NC2CCCN(C(=O)c3cnsn3)C2)cc1 (stereo unspecified)	-2	-5	-3	-2	·	-1	·	·
COc1ccc(CCn2c(O)cc3nn(-c4nc5ccccc5s4)c(=O)c-3c2C)cc1	19	46*	60*	1	1	9	78*	-17
CCN(CC)CCc1nc(-c2ccccc2)no1	3	·	-1	·	·	0	·	·
CC1CCN(CCc2nc3cc(NC(=O)COc4ccc(Cl)cc4)ccc3n2C)CC1	-5	-32	1	4	·	-3	·	·
Cc1cc(-n2c(C)cc(C(=O)CSc3ccc4c(c3)OCCO4)c2C)no1	-3	37*	5	8	-6	-13	0	-23
COc1cc(/C=C2/C(=O)NN(c3cccc(Cl)c3)C2=O)cc(OC)c1O	-1	46*	8	8	·	-15	51*	14

Screening results as filed in PubChem.
